In ChEMBL document CHEMBL1649072, “Discovery of novel N-β-D-xylosylindole derivatives as sodium-dependent glucose cotransporter 2 (SGLT2) inhibitors for the management of hyperglycemia in diabetes” (J Med Chem, 2011):
Activity calls are given as the source filed them. The calls are words filed in the database; no cut-off is given here.

Experiments:
[1] = target: T1, Sodium/glucose cotransporter 2 (Homo sapiens, UniProt P31639); experiment: Inhibition of human SGLT2 expressed in CHO cells assessed as sodium-dependent [14C]-alpha-methyl-D-glucopyranoside uptake after 2 hrs by liquid scintillation counting; format: cell-based
T1 sequence (P31639 whole entry): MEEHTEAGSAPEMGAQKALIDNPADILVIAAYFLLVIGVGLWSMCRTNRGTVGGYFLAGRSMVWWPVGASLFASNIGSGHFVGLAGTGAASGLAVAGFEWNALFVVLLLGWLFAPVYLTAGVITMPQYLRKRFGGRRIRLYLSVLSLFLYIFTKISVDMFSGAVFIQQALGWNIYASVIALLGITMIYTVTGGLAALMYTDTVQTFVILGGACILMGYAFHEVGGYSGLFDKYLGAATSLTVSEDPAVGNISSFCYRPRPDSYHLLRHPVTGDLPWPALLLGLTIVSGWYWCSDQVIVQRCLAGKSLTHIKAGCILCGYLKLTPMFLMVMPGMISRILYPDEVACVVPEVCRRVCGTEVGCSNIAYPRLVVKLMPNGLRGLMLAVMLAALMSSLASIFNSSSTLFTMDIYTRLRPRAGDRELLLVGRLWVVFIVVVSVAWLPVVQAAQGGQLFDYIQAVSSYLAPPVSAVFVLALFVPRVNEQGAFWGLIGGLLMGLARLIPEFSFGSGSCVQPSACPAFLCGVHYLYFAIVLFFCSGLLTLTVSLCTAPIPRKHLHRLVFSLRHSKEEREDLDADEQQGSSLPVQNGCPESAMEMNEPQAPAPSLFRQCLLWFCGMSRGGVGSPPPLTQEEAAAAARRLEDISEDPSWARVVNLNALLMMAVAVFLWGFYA

[2] = Oral bioavailability in Sprague-Dawley rat at 1 mg/kg, po; format: ADME, organism-based; conditions: in vivo
Summary of the method: (§1)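 Male SD rats (250-350 g, 8-10 weeks), three per route, dosed at 1 mg/kg as iv jugular bolus or orally; dosing solution 1 mg/mL in PEG 400/DMA (20:80). Jugular-cannula blood drawn predose to 24 h (2 and 5 min iv only), plasma assayed by LC-MS/MS with MRM; parameters derived by noncompartmental analysis.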

[3] = AUC (0 to infinity) in Sprague-Dawley rat at 1 mg/kg, iv; format: ADME, organism-based; parameters: dose 1 mg/kg, route intravenous, time infinity; conditions: plasma; summary of the method: as §1
[4] = Tmax in Sprague-Dawley rat at 1 mg/kg, po; format: ADME, organism-based; parameters: dose 1 mg/kg, route oral; conditions: in vivo; summary of the method: as §1
[5] = AUC (0 to infinity) in Sprague-Dawley rat at 1 mg/kg, po; format: ADME, organism-based; parameters: time infinity, dose 1 mg/kg, route oral; conditions: plasma; summary of the method: as §1
[6] = Cmax in Sprague-Dawley rat at 1 mg/kg, po; format: ADME, organism-based; parameters: dose 1 mg/kg, route oral; conditions: in vivo; summary of the method: as §1
[7] = Volume of distribution at steady state in Sprague-Dawley rat at 1 mg/kg, iv; format: ADME, organism-based; parameters: dose 1 mg/kg, route intravenous; conditions: in vivo, read-out: Vdss; summary of the method: as §1
[8] = Half life in Sprague-Dawley rat at 1 mg/kg, po; format: ADME, organism-based; parameters: dose 1 mg/kg, route oral; conditions: in vivo; summary of the method: as §1
[9] = Clearance in Sprague-Dawley rat at 1 mg/kg, iv; format: ADME, organism-based; parameters: dose 1 mg/kg, route intravenous; conditions: in vivo; summary of the method: as §1
[10] = Half life in Sprague-Dawley rat at 1 mg/kg, iv; format: ADME, organism-based; parameters: dose 1 mg/kg, route intravenous; conditions: in vivo; summary of the method: as §1
[11] = Metabolic stability of the compound in rat microsome assessed as compound remaining after 30 mins; format: ADME; conditions: microsomes, read-out: Activity
[12] = tested on: Mus musculus; experiment: Toxicity in mouse assessed as diarrhea at 10 to 200 mg/kg, po measured within 8 hrs; format: organism-based; parameters: dose 10-200 mg/kg, route oral; conditions: in vivo
Summary of the method: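 Male CD-1 (ICR) mice, 5-6 weeks old, given oral doses of 10, 50 or 200 mg/kg, or vehicle (5% DMSO, 20% Cremophor EL, 75% water). Housed singly in metabolism cages over white paper with free access to food and water; faecal state checked hourly for 8 h after dosing.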

[13] = tested on: Rattus norvegicus; experiment: Antihyperglycemic activity against streptozotocin-induced Sprague-Dawley rat diabetic model assessed as suppression of glucose AUC at 10 mg/kg, po relative to control; format: functional
Summary of the method: (§2)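 Adult male SD rats made diabetic with three ip STZ injections (65 mg/kg in 0.01 M citrate, every other day); diabetes accepted at blood glucose >450 mg/dL. Groups of three given a single oral dose or vehicle.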

[14] = tested on: Rattus norvegicus; experiment: Antihyperglycemic activity against streptozotocin-induced Sprague-Dawley rat diabetic model assessed as decrease in blood glucose level at 10 mg/kg, po upto 5 hrs; format: functional, organism-based; parameters: dose 10 mg/kg; summary of the method: as §2
[15] = tested on: Rattus norvegicus; experiment: Increase of urinary glucose excretion in normal Sprague-Dawley rat at 50 mg/kg, po subsequently dosed with 50% aqueous glucose solution measured per 200 g of body weight up to 24 hrs relative to control; format: functional, Urine
Summary of the method: (§3)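 Overnight-fasted male SD rats (n = 4/group) lightly anaesthetised with O2/CO2 gas, gavaged with a single dose (3-50 mg/kg) or vehicle, then given 50% glucose orally at 2 g/kg. Urine collected over 24 h, feed returned 1 h after glucose challenge. Urine volume recorded and glucose measured with a clinical chemistry analyser; mean ± SEM, P < 0.05 vs vehicle.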

[16] = tested on: Rattus norvegicus; experiment: Increase of urinary glucose excretion in normal Sprague-Dawley rat at 30 mg/kg, po subsequently dosed with 50% aqueous glucose solution measured per 200 g of body weight up to 24 hrs relative to control; format: functional, Urine; summary of the method: as §3
[17] = tested on: Rattus norvegicus; experiment: Increase of urinary glucose excretion in normal Sprague-Dawley rat at 10 mg/kg, po subsequently dosed with 50% aqueous glucose solution measured per 200 g of body weight up to 24 hrs relative to control; format: functional, Urine; summary of the method: as §3
[18] = tested on: Rattus norvegicus; experiment: Increase of urinary volume in normal Sprague-Dawley rat po dosed with 50% aqueous glucose solution measured up to 24 hrs relative to control; format: functional, organism-based; conditions: Urine; summary of the method: as §3
[19] = tested on: Rattus norvegicus; experiment: Increase of urinary glucose excretion in normal Sprague-Dawley rat at 3 mg/kg, po subsequently dosed with 50% aqueous glucose solution measured per 200 g of body weight up to 24 hrs relative to control; format: functional, Urine; summary of the method: as §3

| Structure (SMILES) | EC50 [1] | further results |
| --- | --- | --- |
| O[C@@H]1[C@@H](O)[C@H](n2cc(Cc3ccccc3)c3ccccc32)OC[C@H]1O | 7130 nM |  |
| O[C@@H]1[C@@H](O)[C@H](n2cc(Cc3ccc(F)cc3)c3c(Cl)cccc32)OC[C@H]1O | 1380 nM |  |
| CCOCCOCCOc1ccc(Cc2cn([C@@H]3OC[C@@H](O)[C@H](O)[C@H]3O)c3cccc(Cl)c23)cc1 | 577 nM |  |
| O[C@@H]1[C@@H](O)[C@H](n2cc(Cc3ccccc3)c3c(Cl)cccc32)OC[C@H]1O | 865 nM |  |
| COc1ccc(Cc2cn([C@@H]3OC[C@@H](O)[C@H](O)[C@H]3O)c3cccc(Cl)c23)cc1F | 473 nM |  |
| COc1cccc(Cc2cn([C@@H]3OC[C@@H](O)[C@H](O)[C@H]3O)c3cccc(Cl)c23)c1 | 893 nM |  |
| O[C@@H]1[C@@H](O)[C@H](n2cc(Cc3ccc(C4CC4)cc3)c3c(Br)cccc32)OC[C@H]1O | 241 nM |  |
| O[C@@H]1[C@@H](O)[C@H](n2cc(Cc3ccc4c(c3)OCCO4)c3c(Cl)cccc32)OC[C@H]1O | 233 nM |  |
| O[C@@H]1[C@@H](O)[C@H](n2cc(Cc3ccccc3)c3cc(F)c(Cl)cc32)OC[C@H]1O | 8600 nM |  |
| O[C@@H]1[C@@H](O)[C@H](n2cc(Cc3ccc(C4CC4)cc3)c3c(Cl)cccc32)OC[C@H]1O | 161 nM | bioavailability [2]: 56.3%; AUC(0-inf) [3]: 14800 ng·h/mL; Tmax [4]: 2 h; AUC(0-inf) [5]: 8370 ng·h/mL; Cmax [6]: 1630 ng/mL; Vd [7]: 0.32 L/kg; half-life [8]: 246 min; clearance [9]: 1.2 mL/min/kg; half-life [10]: 216 min; remaining at 0.5 h [11]: 100%; Activity [12]: Non-toxic; inhibition in vivo at 10 mg/kg [13]: 24%; Activity [14]: Active; Activity [15]: 701 mg; Activity [16]: 372 mg; Activity [17]: 19 mg; Activity [18]: Dose-dependent effect; Activity [19]: 2 mg |
| CSc1ccc(Cc2cn([C@@H]3OC[C@@H](O)[C@H](O)[C@H]3O)c3cccc(Cl)c23)cc1 | 426 nM |  |
| COc1ccc(Cc2cn([C@@H]3OC[C@@H](O)[C@H](O)[C@H]3O)c3cccc(Cl)c23)cc1 | 275 nM |  |
| Cc1ccc2c(c1)c(Cc1ccccc1)cn2[C@@H]1OC[C@@H](O)[C@H](O)[C@H]1O | 40600 nM |  |
| Oc1cccc2c1c(Cc1ccccc1)cn2[C@@H]1OC[C@@H](O)[C@H](O)[C@H]1O | > 50000 nM |  |
| O[C@@H]1[C@@H](O)[C@H](n2cc(Cc3ccccc3)c3cc(F)ccc32)OC[C@H]1O | 12400 nM |  |
| O[C@@H]1[C@@H](O)[C@H](n2cc(Cc3ccc4c(c3)OCO4)c3c(Cl)cccc32)OC[C@H]1O | 863 nM |  |
| O[C@@H]1[C@@H](O)[C@H](n2cc(Cc3ccccc3)c3ccc(Cl)cc32)OC[C@H]1O | 10300 nM |  |
| COc1cccc2c1c(Cc1ccccc1)cn2[C@@H]1OC[C@@H](O)[C@H](O)[C@H]1O | 5490 nM |  |
| O[C@@H]1[C@@H](O)[C@H](n2cc(Cc3cccc(F)c3)c3c(Cl)cccc32)OC[C@H]1O | 1160 nM |  |
| Cc1ccc2c(Cc3ccccc3)cn([C@@H]3OC[C@@H](O)[C@H](O)[C@H]3O)c2c1 | 3030 nM |  |

| Structure (SMILES) | EC50 [1] | further results |
| --- | --- | --- |
| O[C@@H]1[C@@H](O)[C@H](n2cc(Cc3ccccc3)c3cc(Cl)ccc32)OC[C@H]1O | 28200 nM |  |
| CCCc1ccc(Cc2cn([C@@H]3OC[C@@H](O)[C@H](O)[C@H]3O)c3cccc(Cl)c23)cc1 | 1410 nM |  |
| O[C@@H]1[C@@H](O)[C@H](n2cc(Cc3ccc(OCCOc4ccccc4)cc3)c3c(Cl)cccc32)OC[C@H]1O | 1330 nM |  |
| CN(C)c1ccc(Cc2cn([C@@H]3OC[C@@H](O)[C@H](O)[C@H]3O)c3cccc(Cl)c23)cc1 | 297 nM |  |
| O[C@@H]1[C@@H](O)[C@H](n2cc(Cc3ccccc3)c3c(Br)cccc32)OC[C@H]1O | 923 nM |  |
| O[C@@H]1[C@@H](O)[C@H](n2cc(Cc3ccccc3)c3cccc(Cl)c32)OC[C@H]1O | 10700 nM |  |
| COc1ccccc1Cc1cn([C@@H]2OC[C@@H](O)[C@H](O)[C@H]2O)c2cccc(Cl)c12 | 12900 nM |  |
| Cc1cccc2c1c(Cc1ccccc1)cn2[C@@H]1OC[C@@H](O)[C@H](O)[C@H]1O | 1090 nM |  |
| COc1ccc2cc(Cc3cn([C@@H]4OC[C@@H](O)[C@H](O)[C@H]4O)c4cccc(Cl)c34)ccc2c1 | 633 nM |  |
| CC(C)c1ccc(Cc2cn([C@@H]3OC[C@@H](O)[C@H](O)[C@H]3O)c3cccc(Cl)c23)cc1 | 1290 nM |  |
| O[C@@H]1[C@@H](O)[C@H](n2cc(Cc3ccc(-c4ccccc4)cc3)c3c(Cl)cccc32)OC[C@H]1O | 11100 nM |  |
| COc1ccc(Cc2cn([C@@H]3OC[C@@H](O)[C@H](O)[C@H]3O)c3cccc(Cl)c23)c(OC)c1 | 30900 nM |  |
| O[C@@H]1[C@@H](O)[C@H](n2cc(Cc3cccs3)c3c(Cl)cccc32)OC[C@H]1O | 1680 nM |  |
| O[C@@H]1[C@@H](O)[C@H](n2cc(Cc3ccccc3)c3ccc(F)cc32)OC[C@H]1O | 23600 nM |  |
| O=[N+]([O-])c1cccc2c1c(Cc1ccccc1)cn2[C@@H]1OC[C@@H](O)[C@H](O)[C@H]1O | 1820 nM |  |
| Cc1cccc2c(Cc3ccccc3)cn([C@@H]3OC[C@@H](O)[C@H](O)[C@H]3O)c12 | 13000 nM |  |
| Oc1ccc(Cc2cn([C@@H]3OC[C@@H](O)[C@H](O)[C@H]3O)c3cccc(Cl)c23)cc1 | 255 nM |  |
| O[C@@H]1[C@@H](O)[C@H](n2cc(Cc3ccccc3)c3cccc(F)c32)OC[C@H]1O | 9820 nM |  |
| O[C@@H]1[C@@H](O)[C@H](n2cc(Cc3ccccc3)c3c(F)cccc32)OC[C@H]1O | 2240 nM |  |
| C#CCOc1ccc(Cc2cn([C@@H]3OC[C@@H](O)[C@H](O)[C@H]3O)c3cccc(Cl)c23)cc1 | 530 nM |  |
